Measured values of several laboratories.
Compare with care: the assays were run in different laboratories.
Target: Tyrosine-protein kinase ITK/TSK (ITK, Homo sapiens, UniProt Q08881)
Residues used in one study (Q08881 1-620): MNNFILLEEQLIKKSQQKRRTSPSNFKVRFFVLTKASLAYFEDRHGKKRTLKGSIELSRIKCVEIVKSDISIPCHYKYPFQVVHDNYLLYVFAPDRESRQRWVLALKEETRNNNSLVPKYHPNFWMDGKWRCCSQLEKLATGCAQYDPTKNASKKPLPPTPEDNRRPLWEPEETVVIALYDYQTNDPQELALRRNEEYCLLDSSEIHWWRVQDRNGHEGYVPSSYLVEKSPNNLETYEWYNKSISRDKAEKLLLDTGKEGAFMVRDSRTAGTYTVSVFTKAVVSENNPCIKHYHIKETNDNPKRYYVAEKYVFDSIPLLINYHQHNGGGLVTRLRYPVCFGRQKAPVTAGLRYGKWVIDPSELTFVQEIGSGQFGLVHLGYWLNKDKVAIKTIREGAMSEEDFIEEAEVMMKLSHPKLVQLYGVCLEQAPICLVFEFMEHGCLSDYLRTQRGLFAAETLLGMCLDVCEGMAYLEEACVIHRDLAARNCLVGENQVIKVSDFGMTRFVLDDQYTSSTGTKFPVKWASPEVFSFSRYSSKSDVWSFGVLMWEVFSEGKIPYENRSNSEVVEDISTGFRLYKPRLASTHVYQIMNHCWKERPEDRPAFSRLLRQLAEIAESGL

`Cc1nn(C)cc1-c1nc2c(N3CCN(Cc4ccc(Cl)cc4)CC3)c(Cl)cnc2[nH]1` has a remaining binding of 100% (binding; competition with immobilised ligand; 1 µM).
`Cn1cc(-c2cc(F)cc(N3CCn4c(cc5c4CCCC5)C3=O)c2CO)cc(Nc2ccc(N3CCN(C4COC4)CC3)cn2)c1=O` has an inhibition of 4% (enzyme activity; inhibitor; 0.1 µM).
`O=c1[nH]c2ccccc2n1C1CCN(Cc2ccc(-c3[nH]c4cc5ncnc5cc4nc3-c3ccccc3)cc2)CC1` has a remaining signal of 99.8% (cell-free assay; 0.5 µM).
With `COc1ncccc1-c1cnn2ccc(N3CCN(C(=O)OC(C)C)CC3)nc12` the remaining binding was 100% (binding; competition with immobilised ligand; 1 µM).
`CC(C)(C)c1cc(C=C(C#N)C#N)cc(Br)c1O` gave a remaining activity of 98.4% (enzyme activity; inhibitor; 0.5 µM).
The remaining binding of `N#CC1(c2ccccn2)CCN(Cc2cc(C(=O)O)c(=O)n3ccccc23)CC1` is reported as 100% (cell-free assay; competition with immobilised ligand; 1 µM).
`Cn1cc(-c2cccc(N3CCc4c(sc5c4CC(C)(C)C5)C3=O)c2CO)cc(Nc2ccncn2)c1=O` has an inhibition of 6% (enzyme activity; inhibitor; 1 µM).
`Nc1ncc(-c2nc(N3CCOCC3)nc(N3CCOCC3)n2)c(C(F)F)n1` has a remaining binding of 44% (binding; competition with immobilised ligand; 10 µM).
The remaining binding of `Cn1cncc1[C@@](O)(COc1ccc(C#N)cc1-c1ccc(OC(F)(F)F)cc1)c1ccc(C#N)cc1` is reported as 100% (cell-free assay; competition with immobilised ligand; 1 µM).
